Source: PubChem (The Scripps Research Institute Molecular Screening Center)
ZTA counter: ZTA (EBV) inhibition in EBNA-1 counter-screen. P03206. ZTA-DNA binding, fluorescence polarization. inhibition, % at 11 µM. 320,000 compounds, 0.15% hits. AID 2234; in the data active = inhibition above about 33%
Target sequence (P03206 whole entry, looked up): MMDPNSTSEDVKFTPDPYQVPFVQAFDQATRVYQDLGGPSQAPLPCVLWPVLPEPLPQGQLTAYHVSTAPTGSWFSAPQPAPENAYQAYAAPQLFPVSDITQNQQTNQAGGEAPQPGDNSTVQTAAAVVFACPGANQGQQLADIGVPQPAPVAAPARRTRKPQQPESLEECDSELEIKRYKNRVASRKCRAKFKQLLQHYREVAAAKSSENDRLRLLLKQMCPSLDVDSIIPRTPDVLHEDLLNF
GPR7 antag: human neuropeptides B/W receptor 1 antagonism; P48145; GPR7-expressing cells, fluorescence antagonist assay; inhibition, % at 4.4 µM; 290,000 compounds, 1.1% hits; in the data active = inhibition above about 16%, passing the limit was not always enough;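 also: cells stimulated with the agonist NPW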
Target sequence (P48145 whole entry, looked up): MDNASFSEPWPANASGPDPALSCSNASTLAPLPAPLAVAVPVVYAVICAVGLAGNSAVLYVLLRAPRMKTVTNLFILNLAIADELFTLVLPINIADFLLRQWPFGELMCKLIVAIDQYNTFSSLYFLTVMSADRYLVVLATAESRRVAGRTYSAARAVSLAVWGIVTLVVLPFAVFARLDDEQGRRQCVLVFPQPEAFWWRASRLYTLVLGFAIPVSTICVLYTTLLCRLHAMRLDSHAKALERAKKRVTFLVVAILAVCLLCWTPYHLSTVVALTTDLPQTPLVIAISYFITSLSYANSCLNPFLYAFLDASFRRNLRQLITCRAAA
NS3 helicase inh: inhibitors of Hepatitis C virus NS3 helicase. NS3 helicase DNA unwinding, Cy5 molecular beacon fluorescence. inhibition, % at 10.9 µM. 290,000 compounds, 0.56% hits. AID 1800;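 active = inhibition above the mean of all tested compounds plus 3 SD, set per campaign, cut at about 35% in these data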
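System: Hepatitis C virus NS3 helicase domain fragment enzyme | Reagent: Annealed dual-labelled DNA beacon duplex, ATP-started | Compound dosing: 10.9 µM single point, 0.8% DMSO | Incubation: 1 h reaction at 25 °C, ATP-initiated | Technique: Cy5 fluorescence | Evaluation: Percent inhibition from t60/t0 fluorescence ratio | Benchmarks: Low DMSO, high thioflavine S at 110 µM | Replication: Singlicate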
EBNA-1 inhibitor: blocks EBNA-1 binding to DNA | AID 1950 | inhibition, % at 14.8 µM | 300,000 compounds, 0.34% hits | EBNA-1 DNA binding, fluorescence polarization; in the data active = inhibition above about 28%
DNA FID counter: fluorescent intercalator displacement, NS3 helicase counter-screen; DNA fluorescent intercalator displacement, fluorescence; inhibition, % at 7.9 µM; 290,000 compounds, 0.17% hits; AID 1845; in the data active = inhibition above about 37%;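 also: higher means more ethidium bromide displaced from hairpin DNA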
Hits are given with their value; ! = not active in a repeat. An excerpt weighted towards active compounds, which were near 2% of everything screened.

CCNS(=O)(=O)c1cc(OC)ccc1OC was read as ZTA counter inactive, GPR7 antag inactive, NS3 helicase inh inactive, EBNA-1 inhibitor inactive and DNA FID counter 38.
O=C(COc1ccc(Br)cc1Br)NC(=S)N1CCCc2ccccc21 was read as ZTA counter 42.0, GPR7 antag inactive, NS3 helicase inh inactive, EBNA-1 inhibitor inactive and DNA FID counter inactive.
COC(=O)Nc1ccc2c(c1)N(C(=O)CCN1CCN3CCCC3C1)c1ccccc1S2 (stereo unspecified) was read as ZTA counter inactive, GPR7 antag inactive, NS3 helicase inh inactive, EBNA-1 inhibitor inactive and DNA FID counter 39.
For COc1ccc(C2=C(CN(C)C)C(c3ccccc3)c3ccccc3O2)cc1 (stereo unspecified) the results were ZTA counter inactive, GPR7 antag inactive, NS3 helicase inh inactive, EBNA-1 inhibitor inactive and DNA FID counter 46!.
For O=C(NCCc1ccccc1)C1(c2ccccc2)CCCC1 the results were ZTA counter inactive, GPR7 antag inactive, NS3 helicase inh inactive, EBNA-1 inhibitor inactive and DNA FID counter inactive.
Cc1ccc(C)c(SCC(=O)OC/C(O)=C(\C#N)c2nc3ccccc3[nH]2)c1 was read as GPR7 antag inactive, NS3 helicase inh inactive and DNA FID counter inactive.
For O=C1OCC2=C1C(c1ccc(F)cc1)c1cc3c(cc1N2)OCCO3 (stereo unspecified) the results were GPR7 antag 19.4, NS3 helicase inh inactive and DNA FID counter inactive.
For Nc1cccc(C(=O)OCC(=O)Nc2cccc3c2C(=O)c2ccccc2C3=O)c1 the results were ZTA counter inactive, GPR7 antag inactive, NS3 helicase inh inactive, EBNA-1 inhibitor inactive and DNA FID counter inactive.
`CCc1nc(CNC(=O)C2CCC(=O)N(CCc3cccc(F)c3)C2)no1` (stereo unspecified) gave ZTA counter inactive, GPR7 antag inactive, NS3 helicase inh inactive, EBNA-1 inhibitor inactive and DNA FID counter inactive.
Screening Cc1nn(CC(=O)N2CCN(c3cccc(C(F)(F)F)c3)CC2)c(=O)c2cccn12 returned ZTA counter inactive, GPR7 antag inactive, NS3 helicase inh inactive, EBNA-1 inhibitor inactive and DNA FID counter inactive.
O=C(CN1C(=O)c2cccc3cccc1c23)NC1CCCCC1 was read as ZTA counter inactive, GPR7 antag inactive, NS3 helicase inh inactive, EBNA-1 inhibitor inactive and DNA FID counter inactive.
`C=CS(=O)(=O)c1ccc(Oc2ccc(S(=O)(=O)C=C)cc2)cc1` gave ZTA counter inactive, GPR7 antag 35, NS3 helicase inh inactive, EBNA-1 inhibitor inactive and DNA FID counter inactive.
O=C(Nc1ccc(C(O)(C(F)(F)F)C(F)(F)F)cc1)c1ccc(Cl)c([N+](=O)[O-])c1 was read as ZTA counter inactive, GPR7 antag 43.1, NS3 helicase inh inactive, EBNA-1 inhibitor inactive and DNA FID counter inactive.
For COc1ccc(C(=O)OCC(O)COC(=O)c2ccc(OC)cc2)cc1 the results were ZTA counter inactive and EBNA-1 inhibitor inactive.
Screening Nc1oc2ccccc2c1C(=O)Cc1ccccc1O[C@@H]1O[C@H](CO)[C@@H](O)[C@H](O)[C@H]1O returned ZTA counter inactive and EBNA-1 inhibitor inactive.
CC(C)NC(=O)C(c1ccc(F)cc1)N(C(=O)CCC(=O)Nc1ccccn1)C1CCCCC1 (stereo unspecified) was read as ZTA counter inactive, GPR7 antag inactive, NS3 helicase inh inactive, EBNA-1 inhibitor inactive and DNA FID counter inactive.
For CC(NCc1ccccc1Cl)C(=O)Nc1ccc(C#N)cc1 (stereo unspecified) the results were ZTA counter inactive, GPR7 antag 18, NS3 helicase inh inactive, EBNA-1 inhibitor inactive and DNA FID counter inactive.
`Cc1cc(N2CCCC2)nc2ccc(NC(=S)NCCCN3CCC(C)CC3)cc12` gave ZTA counter inactive, GPR7 antag inactive, NS3 helicase inh inactive, EBNA-1 inhibitor inactive and DNA FID counter 47.
Screening CC1(OC(=O)c2cnc3ccccc3n2)C(=O)C=C2C=C(C3CC3)OC=C2C1=O (stereo unspecified) returned ZTA counter 47.7 and EBNA-1 inhibitor 27.5.
`CCc1ccccc1NC(=O)COC(=O)C1C2CC3OC(=O)C1C3C2` (stereo unspecified) gave ZTA counter inactive, GPR7 antag inactive, NS3 helicase inh inactive, EBNA-1 inhibitor inactive and DNA FID counter inactive.
CCN(CC)CCNC(=O)c1ccc(NC(=O)c2ccc(COc3ccccc3)cc2)cc1 was read as GPR7 antag inactive, NS3 helicase inh inactive and DNA FID counter 38.
For CCOc1ccccc1C1C2=C(COC2=O)Nc2cc3c(cc21)OCO3 (stereo unspecified) the results were ZTA counter inactive, GPR7 antag inactive, NS3 helicase inh inactive, EBNA-1 inhibitor inactive and DNA FID counter inactive.
Cn1c(N)c(C(=O)COC(=O)Cc2ccsc2)c(=O)n(C)c1=O was read as ZTA counter inactive, GPR7 antag 19.8, NS3 helicase inh inactive, EBNA-1 inhibitor inactive and DNA FID counter inactive.
`CCc1cc(=O)oc2cc(OCC(=O)N3CCC[C@H]3C(=O)O)ccc12` gave ZTA counter inactive, GPR7 antag inactive, NS3 helicase inh inactive, EBNA-1 inhibitor inactive and DNA FID counter 95.
Screening CN(CC(=O)NCC1CCCCC1)CC(=O)Nc1ccccc1Br returned ZTA counter inactive.
Screening CCSC(=O)N(CC)CC(=O)Nc1c(CC)cccc1CC returned ZTA counter inactive, GPR7 antag 21, NS3 helicase inh inactive, EBNA-1 inhibitor inactive and DNA FID counter inactive.
`COc1ccc(C(CCNCc2ccccc2)c2ccc(F)cc2)cc1` (stereo unspecified) gave ZTA counter inactive, GPR7 antag inactive, NS3 helicase inh inactive, EBNA-1 inhibitor inactive and DNA FID counter inactive.
Screening Cc1ccc(C)c(SCC(=O)Nc2ccc(C)c(S(=O)(=O)N3CCOCC3)c2)c1 returned ZTA counter inactive.
Screening Cc1cc(N2CCN(C)CC2)nc2ccc(NC(=S)N3CCN(c4ccc(Cl)cc4)CC3)cc12 returned ZTA counter inactive, GPR7 antag inactive, NS3 helicase inh inactive, EBNA-1 inhibitor inactive and DNA FID counter 46.
For Cc1cccc(C(=O)NCC(=O)OCC(=O)N(C)CC(=O)Nc2ccc(F)cc2)c1 the results were ZTA counter inactive and EBNA-1 inhibitor inactive.
For COc1ccc(CCNS(=O)(=O)c2ccc(Cl)cc2)cc1OC the results were ZTA counter inactive, GPR7 antag inactive, NS3 helicase inh inactive, EBNA-1 inhibitor inactive and DNA FID counter inactive.
CC(C)C1/C(=N/O)CC(c2ccccc2)NC1c1ccccc1 (stereo unspecified) was read as ZTA counter inactive, GPR7 antag 20.9, NS3 helicase inh inactive, EBNA-1 inhibitor inactive and DNA FID counter inactive.
Screening N#CCc1nc(CSc2nc3ccccc3s2)cs1 returned ZTA counter inactive, GPR7 antag 16, NS3 helicase inh inactive, EBNA-1 inhibitor inactive and DNA FID counter inactive.
